This is an account of results in ChEMBL document CHEMBL1145054, “Enantioselective syntheses and cytotoxicity of N,O-nucleosides” (J Med Chem, 2003).

The subject of assay [1] is HL-60. The assay can be described thus: Cytotoxic concentration required to cause 50% toxicity in HL-60 cell lines at 24 hours. It counts as functional. The note with it: Homo sapiens, HL-60, 24 h. Summed up:
(§1)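 Cells were exposed under optimal culture conditions to 8–512 μM test agent or to control medium for the stated time. Viability was scored by trypan blue exclusion. CC50 is the concentration causing 50% toxicity, determined from two or more experiments.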

In assay [2] the test system is HL-60. The assay can be described thus: Cytotoxic concentration required to cause 50% toxicity in HL-60 cell lines at 48 hours. Format: functional. To be noted: Homo sapiens, HL-60, 48 h. Summed up:
as §1

The test system of assay [3] is HL-60. The assay can be described thus: Apoptotic concentration required to cause apoptosis in 50% of HL-60 cell lines at 24 hours. Format: functional, cell-based. To be noted: Homo sapiens, HL-60, 24 h. Summed up:
(§2)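 Cells were exposed under optimal culture conditions to 8–512 μM test agent or to control medium for the stated time. They were then stained with acridine orange, and over 600 cells were counted by fluorescence microscopy. Cells counted as apoptotic had uniformly stained nuclei with chromatin condensation and nuclear fragmentation. AC50 is the concentration giving 50% apoptosis, determined from two or more experiments.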

Assay [4] concerns HL-60. The assay can be described thus: Apoptotic concentration required to cause apoptosis in 50% of HL-60 cell lines at 48 hours. It counts as functional, cell-based. The note with it: Homo sapiens, HL-60, 48 h. Summed up: as §2
For assay [5], the system named is MOLT-3. Briefly: Apoptotic concentration required to cause apoptosis in 50% of Molt-3 cell lines at 24 hours. It counts as functional, cell-based. The note with it: Homo sapiens, MOLT-3, 24 h. Summed up: as §2
Assay [6] relates to MOLT-3. Briefly: Apoptotic concentration required to cause apoptosis in 50% of Molt-3 cell lines at 48 hours. It counts as functional, cell-based. The note with it: Homo sapiens, MOLT-3, 48 h. Summed up:
as §2

The subject of assay [7] is MOLT-3. Briefly: Apoptotic concentration required to cause apoptosis in 50% of Molt-3 cell lines at 72 hours. It counts as functional, cell-based. The note with it: Homo sapiens, MOLT-3, 72 h. Summed up:
as §2

The test system of assay [8] is MOLT-3. The assay can be described thus: Cytotoxic concentration required to cause 50% toxicity in Molt-3 cell lines at 24 hours. The note with it: Homo sapiens, MOLT-3, 24 h. Format: functional. Summed up:
as §1

In assay [9] the test system is MOLT-3. Briefly: Cytotoxic concentration required to cause 50% toxicity in Molt-3 cell lines at 48 hours. It counts as functional. The note with it: Homo sapiens, MOLT-3, 48 h. Summed up: as §1
For assay [10], the system named is MOLT-3. The assay can be described thus: Cytotoxic concentration required to cause 50% toxicity in Molt-3 cell lines at 72 hours. To be noted: Homo sapiens, MOLT-3, 72 h. It counts as functional. Summed up: as §1
Assay [11] relates to THP-1. The assay can be described thus: Apoptotic concentration required to cause apoptosis in 50% of THP-1 cell lines at 24 hours. It counts as functional, cell-based. The note with it: Homo sapiens, THP-1, 24 h. Summed up: as §2
For assay [12], the system named is THP-1. Briefly: Cytotoxic concentration required to cause 50% toxicity in THP-1 cell lines at 24 hours. The note with it: Homo sapiens, THP-1, 24 h. Format: functional. Summed up: as §1
Assay [13] deals with U-937. The assay can be described thus: Apoptotic concentration required to cause apoptosis in 50% of U-937 cell lines at 24 hours. The note with it: Homo sapiens, U-937, 24 h. Format: functional, cell-based. Summed up:
as §2

The test system of assay [14] is U-937. Briefly: Apoptotic concentration required to cause apoptosis in 50% of U-937 cell lines at 48 hours. It counts as functional, cell-based. The note with it: Homo sapiens, U-937, 48 h. Summed up:
as §2

Assay [15] has as its system U-937. The assay can be described thus: Apoptotic concentration required to cause apoptosis in 50% of U-937 cell lines at 72 hours. It counts as functional, cell-based. The note with it: Homo sapiens, U-937, 72 h. Summed up: as §2
Assay [16] has as its system U-937. Briefly: Cytotoxic concentration required to cause 50% toxicity in U-937 cell lines at 24 hours. It counts as functional. The note with it: Homo sapiens, U-937, 24 h. Summed up:
as §1

Assay [17] concerns U-937. Briefly: Cytotoxic concentration required to cause 50% toxicity in U-937 cell lines at 48 hours. It counts as functional. The note with it: Homo sapiens, U-937, 48 h. Summed up:
as §1

Assay [18] relates to U-937. Briefly: Cytotoxic concentration required to cause 50% toxicity in U-937 cell lines at 72 hours. It counts as functional. The note with it: Homo sapiens, U-937, 72 h. Summed up: as §1

Bounds are passed on as bounds.

Take `O=c1[nH]c(=O)n(C2CCNO2)cc1F` (stereo not drawn): the CC50 was more than 1000 µM in the assay on HL-60 [1]; more than 1000 µM in the assay on HL-60 [2]; more than 1000 µM in the assay with MOLT-3 [8]; 806 µM in the assay on MOLT-3 [9]; 366 µM in the assay on MOLT-3 [10]; more than 1000 µM with THP-1 [12]. The CC50 in the assay on U-937 [16] is more than 1000 µM; with U-937 [17] it was more than 1000 µM; with U-937 [18] it was 687 µM. Moreover, the AC50 was more than 1000 µM in the assay with HL-60 [3]; more than 1000 µM in the assay with HL-60 [4]; 329 µM in the assay with MOLT-3 [5]; 96 µM in the assay on MOLT-3 [6]; 13 µM in the assay on MOLT-3 [7]; more than 1000 µM in the assay on THP-1 [11]. Further, the AC50 was more than 1000 µM with U-937 [13], 123 µM with U-937 [14] and 3 µM with U-937 [15].
